The results in this text go back to ChEMBL document CHEMBL4825702, “5-Aminonaphthalene derivatives as selective nonnucleoside nuclear receptor binding SET domain-protein 2 (NSD2) inhibitors for the treatment of multiple myeloma” (Eur J Med Chem, 2021).

For assay [1], the system named is RS4-11. In words: Antiproliferative activity against human RS4-11 cells assessed as reduction in cell viability at 1 to 100 uM by CCK8 assay. The format is functional, cell-based. Conditions: dose 1-100 µM, time 6.0 day, TDE = time-dependent effect. In general terms: Formazan colour is commonly taken as a measure of viable cells.
The subject of assay [2] is MV4-11. In words: cells. Conditions: Homo sapiens, MV4-11, 72 h, read-out: Activity.
The test system of assay [3] is RS4-11. As to the kind of experiment: Toxicity in SCID mouse xenografted with human RS4-11 cells assessed as body weight LOSS at 25 to 50 mg/kg, ip qd administered consecutively for 21 days. The format is functional, organism-based. Conditions: dose 25-50 mg/kg, time 21.0 day. Put shortly: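 Female SCID mice, 4 weeks old, implanted subcutaneously in the flank with 1 × 10⁷ RS4:11 cells in 0.2 mL PBS. At about 100 mm³, groups of n = 8 received 25 or 50 mg/kg or vehicle intraperitoneally once daily for 21 days. Body weight and tumors measured twice weekly.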

Assay [4] concerns the target Histone-lysine N-methyltransferase SETD2 (Homo sapiens, UniProt Q9BYW2). In words: Inhibition of SETD2 (unknown origin) using SAM as substrate preincubated for 10 mins followed by substrate addition measured after 4 hrs by AlphaLISA method.
The test system of assay [5] is KMS-11. As to the kind of experiment: Antiproliferative activity against human KMS-11 cells assessed as reduction in cell viability incubated for 6 days by CCK8 assay. The assay is classed as functional, cell-based. As to conditions: dose 1-100 µM, time 6.0 day. Put shortly:
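Cells seeded in triplicate at 6000–20000 per well and left 24 h, then exposed to increasing concentrations for a further 6 days. Viability read with CCK-8 and growth IC50 derived from the dose–response.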

For assay [6], the target named is Protransforming growth factor alpha (Homo sapiens) (UniProt P01135). In words: Inhibition of TGFA transcriptional activity in human KMS-11 cells assessed as reduction in H3K36 methylation at 10 uM measured after 72 hrs by chip q-PCR analysis. The format is cell-based. The essentials: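 KMS11 cells treated with test agent or DMSO. ChIP with magnetic-bead enzymatic chromatin IP kit using anti-H3K36me2, anti-histone H3 and IgG control antibodies. H3K36me2 quantified by qPCR with primers spanning the promoter regions of TGFA, MET, PAK1 and RRAS2.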
Sequence of Protransforming growth factor alpha (Homo sapiens) (P01135 whole entry): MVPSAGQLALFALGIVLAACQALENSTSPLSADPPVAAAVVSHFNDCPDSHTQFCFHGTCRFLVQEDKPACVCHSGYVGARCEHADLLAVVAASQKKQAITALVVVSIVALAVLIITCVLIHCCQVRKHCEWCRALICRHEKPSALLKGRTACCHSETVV

The subject of another assay is HL-60. In words: Antiproliferative activity against human HL-60 cells assessed as reduction in cell viability incubated for 6 days by CCK8 assay.
For assay [7], the system named is MV4-11. In words: Induction of cell cycle arrest in human MV4-11 cells assessed as G0/G1 phase incubated for 72 hrs by ribonucleaseA/propidium iodide staining based flow cytometry analysis. The assay is classed as functional. Put shortly:
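Cell cycle by PI: cells exposed for 72 h at 5 and 10 µM vs vehicle, washed twice, fixed overnight in pre-cooled 70% ethanol, then stained 45 min at room temperature with ribonuclease A and PI. Acquired on FACSCanto and phase fractions modelled.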
A general note: A flow cytometer gives signals particle by particle.

In assay [8] the test system is MV4-11. In words: Antiproliferative activity against human MV4-11 cells assessed as reduction in cell viability incubated for 6 days by CCK8 assay.
Assay [9] has as its system RS4-11. In words: Antitumor activity against human RS4-11 cells xenografted in SCID mouse assessed as tumor growth inhibition at 50 mg/kg, ip qd administered consecutively for 21 days relative to control. Conditions: RS4-11, ip, 504 h, read-out: TGI. On the technique in general: A xenograft is tissue or cells of one species grown in another, often human tumour cells in immunodeficient mice.

Assay [10] relates to KMS-11. In words: cells. As to conditions: Homo sapiens, KMS-11, 72 h, read-out: Activity.

Activity calls are given as the source filed them. The rule behind the calls is not given here.

Sequence of Histone-lysine N-methyltransferase SETD2 (Q9BYW2 whole entry): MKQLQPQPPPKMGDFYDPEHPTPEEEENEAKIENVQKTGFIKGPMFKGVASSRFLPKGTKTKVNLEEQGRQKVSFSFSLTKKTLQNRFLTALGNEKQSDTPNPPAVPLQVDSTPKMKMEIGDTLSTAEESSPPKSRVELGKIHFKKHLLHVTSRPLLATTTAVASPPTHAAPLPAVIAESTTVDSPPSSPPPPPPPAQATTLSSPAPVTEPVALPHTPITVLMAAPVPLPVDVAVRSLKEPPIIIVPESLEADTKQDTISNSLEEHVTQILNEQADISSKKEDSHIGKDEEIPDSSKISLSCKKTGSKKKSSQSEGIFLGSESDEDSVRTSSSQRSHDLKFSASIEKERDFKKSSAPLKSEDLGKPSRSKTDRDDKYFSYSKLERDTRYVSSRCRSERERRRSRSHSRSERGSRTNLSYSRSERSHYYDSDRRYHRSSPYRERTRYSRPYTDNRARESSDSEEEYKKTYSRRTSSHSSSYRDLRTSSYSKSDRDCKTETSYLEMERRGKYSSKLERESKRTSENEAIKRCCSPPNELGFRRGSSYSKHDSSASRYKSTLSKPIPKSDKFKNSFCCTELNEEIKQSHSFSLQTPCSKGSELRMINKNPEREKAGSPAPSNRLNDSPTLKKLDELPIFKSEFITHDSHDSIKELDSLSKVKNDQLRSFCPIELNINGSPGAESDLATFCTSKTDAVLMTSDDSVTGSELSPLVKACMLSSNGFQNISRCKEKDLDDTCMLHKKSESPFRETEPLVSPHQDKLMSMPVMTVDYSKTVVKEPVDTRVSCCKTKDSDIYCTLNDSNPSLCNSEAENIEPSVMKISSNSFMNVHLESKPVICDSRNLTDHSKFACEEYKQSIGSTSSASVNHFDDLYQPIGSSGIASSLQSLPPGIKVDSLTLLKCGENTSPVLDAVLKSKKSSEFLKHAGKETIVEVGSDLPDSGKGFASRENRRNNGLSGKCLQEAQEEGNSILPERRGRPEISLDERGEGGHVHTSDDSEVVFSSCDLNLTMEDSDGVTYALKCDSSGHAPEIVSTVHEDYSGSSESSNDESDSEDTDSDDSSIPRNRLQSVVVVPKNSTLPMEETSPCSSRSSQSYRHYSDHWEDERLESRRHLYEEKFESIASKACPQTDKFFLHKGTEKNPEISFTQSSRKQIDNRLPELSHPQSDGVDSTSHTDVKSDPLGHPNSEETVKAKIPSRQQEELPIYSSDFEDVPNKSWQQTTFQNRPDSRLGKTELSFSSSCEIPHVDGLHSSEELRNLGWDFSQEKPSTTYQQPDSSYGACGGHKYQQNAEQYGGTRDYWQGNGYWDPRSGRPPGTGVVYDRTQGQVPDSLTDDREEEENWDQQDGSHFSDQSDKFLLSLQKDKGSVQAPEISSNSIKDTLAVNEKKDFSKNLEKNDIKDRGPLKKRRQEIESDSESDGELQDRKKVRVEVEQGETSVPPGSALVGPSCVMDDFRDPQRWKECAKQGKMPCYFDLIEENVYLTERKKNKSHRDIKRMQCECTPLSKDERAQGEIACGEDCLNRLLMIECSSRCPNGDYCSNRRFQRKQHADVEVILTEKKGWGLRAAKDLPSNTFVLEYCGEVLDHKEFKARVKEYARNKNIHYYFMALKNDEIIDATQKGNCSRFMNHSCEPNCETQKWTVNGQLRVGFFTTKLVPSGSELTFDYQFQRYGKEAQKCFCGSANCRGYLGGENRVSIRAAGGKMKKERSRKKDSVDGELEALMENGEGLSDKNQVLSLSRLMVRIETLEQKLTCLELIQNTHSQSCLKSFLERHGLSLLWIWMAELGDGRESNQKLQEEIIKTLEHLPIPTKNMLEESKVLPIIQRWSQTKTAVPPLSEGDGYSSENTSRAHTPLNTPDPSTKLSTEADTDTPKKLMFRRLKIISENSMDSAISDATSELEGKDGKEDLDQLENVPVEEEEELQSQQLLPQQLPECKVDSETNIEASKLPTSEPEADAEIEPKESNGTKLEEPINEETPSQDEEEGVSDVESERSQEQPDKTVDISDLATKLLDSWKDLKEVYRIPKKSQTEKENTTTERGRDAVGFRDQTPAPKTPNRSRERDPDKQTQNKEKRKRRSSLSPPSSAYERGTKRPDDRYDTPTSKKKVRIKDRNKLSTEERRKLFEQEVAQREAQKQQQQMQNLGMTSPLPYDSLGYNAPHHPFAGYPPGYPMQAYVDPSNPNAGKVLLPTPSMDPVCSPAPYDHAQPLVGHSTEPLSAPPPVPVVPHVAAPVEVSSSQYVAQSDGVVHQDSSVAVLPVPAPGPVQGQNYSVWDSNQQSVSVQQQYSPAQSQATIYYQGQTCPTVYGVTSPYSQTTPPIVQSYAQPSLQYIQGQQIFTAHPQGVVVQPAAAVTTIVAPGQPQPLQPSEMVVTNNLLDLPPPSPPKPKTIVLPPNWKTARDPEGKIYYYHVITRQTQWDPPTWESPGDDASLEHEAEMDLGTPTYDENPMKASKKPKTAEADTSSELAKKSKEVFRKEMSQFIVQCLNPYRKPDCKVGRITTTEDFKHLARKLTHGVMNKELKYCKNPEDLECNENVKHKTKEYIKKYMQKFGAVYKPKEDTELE

As to `Cl.Nc1cccc2c(S(=O)(=O)NCc3ccccc3)cccc12`, the Activity entry was “Tde” in the assay with RS4-11 [1], “Not toxic” with RS4-11 [3] and “Dose-Dependent Effect” in the assay with KMS-11 [5]. For the same compound, the viability at 10 µM in the assay with MV4-11 [2] was 94%. In addition, the IC50 – broadly, the concentration that inhibits the measured activity by half – in [4] is above 20 µM. In addition, in [6], the inhibition entry is “Active”. In addition, the outcome in the assay on HL-60 and in the assay on MV4-11 [8] was Active. The outcome in the assay on MV4-11 [7] was inactive. Besides, the inhibition in vivo at 50 mg/kg with RS4-11 [9] came to 37.2%. The viability at 5 µM in the assay on KMS-11 [10] was 58.7%.
